In ChEMBL document CHEMBL3784969, “Pharmacokinetics of flutamide in patients with renal insufficiency” (Br J Clin Pharmacol, 1999):

What was measured:
[1] = Drug excretion in urine of patient (4 patients) with renal insufficiency at 250 mg, po administered as single dose by gas chromatography; type: ADME, organism-based; details: human, in vivo
Summary of the method: (§1)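 Males grouped by 24 h CLcr normalised to body surface area (>80, 50–80, 30–49, 5–29 ml min−1 1.73 m−2), fasted 10 h pre-dose and 4 h post-dose, given a single oral 250 mg flutamide dose. Plasma sampled 0–96 h; urine collected in blocks to 96 h. Flutamide and hydroxyflutamide measured by GC with electron-capture detection. Renal CL = Ae(0,96 h)/AUC(0,96 h); t1/2 = 0.693/λz.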

[2] = Cmax in patient (6 patients) with renal insufficiency at 250 mg, po administered as single dose by gas chromatography; type: ADME, organism-based; set-up: dose 250 mg, route oral; details: human, in vivo
Homo sapiens [3] = assay: Toxicity in patient with renal insufficiency assessed as level of lactic dehydrogenase at 250 mg, po administered as single dose (reference value: 85 to 220 IU/l); type: organism-based; details: in vivo
Summary of the method: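 Male subjects were grouped by creatinine clearance: normal renal function, graded impairment, or chronic haemodialysis. Each received a single oral dose as two 125 mg capsules while fasted. Serum lactic dehydrogenase was measured pre-dose and at follow-up and read against the 85–220 IU l−1 normal range.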

[4] = AUC (0 to 24 hrs) in patient (7 patients) with renal insufficiency at 250 mg, po administered as single dose by gas chromatography; type: ADME, organism-based; set-up: dose 250 mg, time < 24 hr, route oral; details: human, in vivo
Homo sapiens [5] = assay: Final time point in terminal phase in patient (4 patients) with renal insufficiency assessed as hydroxy flutamide at 250 mg, po administered as single dose by gas chromatography; type: ADME, organism-based; details: in vivo; summary of the method: as §1
[6] = Tmax in patient (3 patients) with renal insufficiency at 250 mg, po administered as single dose by gas chromatography; type: ADME, organism-based; details: human, in vivo; summary of the method: as §1
Homo sapiens [7] = assay: Final time point in terminal phase in patient (7 patients) with renal insufficiency at 250 mg, po administered as single dose by gas chromatography; type: ADME, organism-based; details: in vivo; summary of the method: as §1
[8] = Drug recovery in dialysate of patient (6 patients) with renal insufficiency at 250 mg, po administered as single dose 4 hrs prior to hemodialysis treatment measured during dialysis treatment by gas chromatography; type: ADME, organism-based; details: human, in vivo
Summary of the method: (§2)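 Group V haemodialysis males (CLcr <5 ml min−1 1.73 m−2). Single oral 250 mg flutamide (two 125 mg capsules) right after HD; after 14-day washout, same dose 4 h before HD lasting 2–4 h. Venous samples to 48 h, arterial/venous during HD, dialysate in hourly blocks. GC with 63Ni electron-capture detection. CL(HD) = dialysate Ae(HD)/arterial AUC(HD); renal CL = Ae(0,48)/AUC(0,48 h).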

Homo sapiens [9] = assay: Renal clearance in patient (6 patients) with renal insufficiency assessed as hydroxy flutamide at 250 mg, po administered as single dose by gas chromatography; type: ADME, organism-based, Kidney; details: in vivo; summary of the method: as §1
[10] = AUC (0 to 24 hrs) in patient (3 patients) with renal insufficiency at 250 mg, po administered as single dose by gas chromatography; type: ADME, organism-based; set-up: time < 24 hr, dose 250 mg, route oral; details: human, in vivo
Homo sapiens [11] = assay: Cmax in patient (4 patients) with renal insufficiency assessed as hydroxy flutamide at 250 mg, po administered as single dose by gas chromatography; type: ADME, organism-based; set-up: dose 250 mg, route oral; details: in vivo
[12] = Drug excretion in urine of patient (6 patients) with renal insufficiency assessed as hydroxy flutamide at 250 mg, po administered as single dose by gas chromatography; type: ADME, organism-based; details: human, in vivo; summary of the method: as §1
[13] = Drug excretion in urine of patient (3 patients) with renal insufficiency at 250 mg, po administered as single dose by gas chromatography; type: ADME, organism-based; details: human, in vivo; summary of the method: as §1
Homo sapiens [14] = assay: Terminal half life in patient (3 patients) with renal insufficiency assessed as hydroxy flutamide at 250 mg, po administered as single dose by gas chromatography; type: ADME, organism-based; details: in vivo; summary of the method: as §1
Homo sapiens [15] = assay: Toxicity in patient with renal insufficiency assessed as headache at 250 mg, po administered as single dose; type: organism-based; details: in vivo
Summary of the method: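 26 male subjects in groups by 24 h creatinine clearance (normalized to body surface area): >80, 50–80, 30–49, 5–29, <5 ml min−1 1.73 m−2 on haemodialysis. Given as two 125 mg capsules after a 10 h fast, continued 4 h post-dose. Prescription drugs withheld for the same period. Subjects confined 12 h pre-dose to 48 h post-dose, with adverse events compared across renal-function groups.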

Homo sapiens [16] = assay: AUC (0 to 96 hrs) in patient (3 patients) with renal insufficiency at 250 mg, po assessed as hydroxy flutamide administered as single dose by gas chromatography; type: ADME, organism-based; set-up: dose 250 mg, time < 96 hr, route oral; details: in vivo
Homo sapiens [17] = assay: AUClast in patient (4 patients) with renal insufficiency at 250 mg, po assessed as hydroxy flutamide administered as single dose by gas chromatography; type: ADME, organism-based; set-up: dose 250 mg, time 0 - last, route oral; details: in vivo
Homo sapiens [18] = assay: Terminal half life in patient (4 patients) with renal insufficiency assessed as hydroxy flutamide at 250 mg, po administered as single dose by gas chromatography; type: ADME, organism-based; details: in vivo; summary of the method: as §1
Homo sapiens [19] = assay: AUC (0 to 24 hrs) in patient (4 patients) with renal insufficiency assessed as hydroxy flutamide at 250 mg, po administered as single dose by gas chromatography; type: ADME, organism-based; set-up: dose 250 mg, time < 24 hr, route oral; details: in vivo
Homo sapiens [20] = assay: Final time point in terminal phase in patient (6 patients) with renal insufficiency at 250 mg, po administered as single dose by gas chromatography; type: ADME, organism-based; details: in vivo; summary of the method: as §1
Homo sapiens [21] = assay: AUClast in patient (7 patients) with renal insufficiency at 250 mg, po assessed as hydroxy flutamide administered as single dose by gas chromatography; type: ADME, organism-based; set-up: dose 250 mg, time 0 - last, route oral; details: in vivo
[22] = Cmax in patient (6 patients) with renal insufficiency at 250 mg, po administered as single dose 4 hrs prior to hemodialysis treatment measured at starting time of dialysis and post dialysis treatment by gas chromatography; type: ADME, organism-based; set-up: dose 250 mg, route oral; details: human, in vivo
[23] = Drug excretion in urine of patient (7 patients) with renal insufficiency at 250 mg, po administered as single dose by gas chromatography; type: ADME, organism-based; details: human, in vivo; summary of the method: as §1
Homo sapiens [24] = assay: Final time point in terminal phase in patient (3 patients) with renal insufficiency at 250 mg, po administered as single dose by gas chromatography; type: ADME, organism-based; details: in vivo; summary of the method: as §1
[25] = Drug excretion in dialysate of patient with renal insufficiency at 250 mg, po administered first dose followed by 14 days wash out period and administered second dose 4 hrs prior to hemodialysis measured during hemodialysis treatment by gas chromatography; type: ADME, organism-based; details: human, in vivo; summary of the method: as §2
Homo sapiens [26] = assay: Final time point in terminal phase in patient (3 patients) with renal insufficiency assessed as hydroxy flutamide at 250 mg, po administered as single dose by gas chromatography; type: ADME, organism-based; details: in vivo; summary of the method: as §1
[27] = Tmax in patient (4 patients) with renal insufficiency at 250 mg, po administered as single dose by gas chromatography; type: ADME, organism-based; details: human, in vivo; summary of the method: as §1
Homo sapiens [28] = assay: AUC (0 to 96 hrs) in patient (4 patients) with renal insufficiency at 250 mg, po assessed as hydroxy flutamide administered as single dose by gas chromatography; type: ADME, organism-based; set-up: dose 250 mg, time < 96 hr, route oral; details: in vivo
[29] = Drug excretion in urine of patient (7 patients) with renal insufficiency assessed as hydroxy flutamide at 250 mg, po administered as single dose by gas chromatography; type: ADME, organism-based; details: human, in vivo; summary of the method: as §1
Homo sapiens [30] = assay: AUC in patient with renal insufficiency at 250 mg, po administered first dose followed by 14 days wash out period and administered second dose 4 hrs prior to hemodialysis measured during hemodialysis treatment by gas chromatography; type: ADME, organism-based; details: in vivo; summary of the method: as §2
Homo sapiens [31] = assay: Final time point in terminal phase in patient (6 patients) with renal insufficiency at 250 mg, po administered as single dose 4 hrs prior to hemodialysis treatment measured at starting time of dialysis and post dialysis treatment by gas chromatography; type: ADME, organism-based; details: in vivo; summary of the method: as §2

Compound: CC(C)C(=O)Nc1ccc([N+](=O)[O-])c(C(F)(F)F)c1 [FLUTAMIDE]
- Drug excretion [1]: 30 µg
- Cmax [2]: 0.0534 µg/mL
- Activity (Homo sapiens [3]): 144 IU/L
- AUC(0-t) at 24 h [4]: 0.0598 µg·h/mL
- Time (Homo sapiens [5]): 56 h
- Tmax [6]: 2 h
- Time (Homo sapiens [7]): 3.6 h
- Drug recovery [8]: 0 mg
- CL (Homo sapiens [9]): 0.36 mL/min
- AUC(0-t) at 24 h [10]: 0.098 µg·h/mL
- Cmax (Homo sapiens [11]): 0.874 µg/mL
- Drug excretion [12]: 118.3 µg
- Drug excretion [13]: 14 µg
- beta t1/2 (Homo sapiens [14]): 8 h
- Activity (Homo sapiens [15]): 12%
- AUC (Homo sapiens [16]): 6.907 µg·h/mL
- AUClast (Homo sapiens [17]): 6.435 µg·h/mL
- beta t1/2 (Homo sapiens [18]): 9 h
- AUC (Homo sapiens [19]): 5.821 µg·h/mL
- Time (Homo sapiens [20]): 4.4 h
- AUClast (Homo sapiens [21]): 4.928 µg·h/mL
- Cmax [22]: 0.081 µg/mL
- Drug excretion [23]: 39 µg
- Time (Homo sapiens [24]): 6 h
- Drug excretion [25]: 1158 µg
- Time (Homo sapiens [26]): 52 h
- Tmax [27]: 1 h
- AUC (Homo sapiens [28]): 6.499 µg·h/mL
- Drug excretion [29]: 88.3 µg
- AUC (Homo sapiens [30]): 0.9076 µg·h/mL
- Time (Homo sapiens [31]): 7 h
